From publication PMC7338260 (European journal of medicinal chemistry, 2020)

Experiments:
[1] = system: HEK293 cell line expressing hNOD2 and NFκB-SEAP reporter; assay: Human NOD2 signaling HEKBlue reporter assay; type: cell-based; conditions: read-out: RIPK2/NOD2 Cell Assay IC50, HEKBlue, 1 ng/mL L18-MDP, mean of two or three determinations ± standard deviation, NI: No inhibition up to 10 μM
Outline: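 Cells seeded at 7.5-15x10^3 per well; after 24–48 h switched to HEKBlue detection medium and given an 11-point dose range of test compound together with the stimulant. SEAP read as absorbance at 620 nm after 7–9 h. Media-only background subtracted; % inhibition relative to DMSO/L18-MDP controls; IC50 by non-linear regression.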

[2] = biological target: Recombinant RIPK2 protein (Homo sapiens, UniProt O43353); assay: RIPK2 enzyme assay; type: biochemical; conditions: for selectivity for RIPK2 versus ALK2: ratio of ALK2 to RIPK2 kinase IC50
Outline: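 Started with solution of 100 μM ATP + 1 mg/ml RS repeat peptide, 2 h RT; ADP-Glo luminescence. IC50 by non-linear regression. ALK2: human enzyme, casein 1 mg/mL, γ-33ATP 10 μM, 10 nM–100 μM compound, 30 min, 33P-casein.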

[3] = system: GST-BIR2-cIAP1 and RIPK2; conditions: cited from earlier work
[4] = system: XIAP-mediated RIPK2 ubiquitination; conditions: cited from earlier work
[5] = system: U2OS/NOD2 cells; conditions: cited from earlier work
[6] = system: RAW264.7 macrophages; conditions: cited from earlier work
[7] = system: RAW264.7 macrophages; type: cell-based; conditions: at 1 μM; data not shown

Sequence of Recombinant RIPK2 protein (O43353 whole entry): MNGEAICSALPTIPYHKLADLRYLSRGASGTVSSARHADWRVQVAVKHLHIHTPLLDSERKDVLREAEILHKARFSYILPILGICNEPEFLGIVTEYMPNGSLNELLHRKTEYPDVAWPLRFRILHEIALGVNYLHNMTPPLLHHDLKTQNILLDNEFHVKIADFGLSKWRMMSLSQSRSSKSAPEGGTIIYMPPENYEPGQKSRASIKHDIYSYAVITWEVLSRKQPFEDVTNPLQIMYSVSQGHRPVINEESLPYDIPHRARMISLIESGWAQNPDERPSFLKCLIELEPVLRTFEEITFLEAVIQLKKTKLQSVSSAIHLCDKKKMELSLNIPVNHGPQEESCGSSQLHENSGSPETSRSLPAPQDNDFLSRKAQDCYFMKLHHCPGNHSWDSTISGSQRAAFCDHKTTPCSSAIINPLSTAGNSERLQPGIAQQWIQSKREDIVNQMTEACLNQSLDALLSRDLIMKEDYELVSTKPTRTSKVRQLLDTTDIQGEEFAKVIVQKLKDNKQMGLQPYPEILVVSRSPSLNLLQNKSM

SMILES: CCCS(=O)(=O)Nc1cc(-c2cc(-c3ccc(N4CCNCC4)cc3)cnc2N)cc(OCC)c1OC [Compound 18q, N-(5-(2-Amino-5-(4-(piperazin-1-yl)phenyl)pyridin-3-yl)-3-ethoxy-2-methoxyphenyl)propane-1-sulfonamide]
- IC50 [1]: > 10 µM

SMILES: CCCS(=O)(=O)Nc1cc(-c2cc(-c3ccc(N4CCNCC4)cc3)cnc2N)ccc1O [Compound 18n, N-(5-(2-Amino-5-(4-(piperazin-1-yl)phenyl)pyridin-3-yl)-2-hydroxyphenyl)propane-1-sulfonamide]
- IC50 [1]: > 5 µM

SMILES: CCCS(=O)(=O)Nc1cc(-c2cc(-c3ccccc3S(C)(=O)=O)cnc2N)ccc1OC [Compound 18ab, N-(5-(2-Amino-5-(2-(methylsulfonyl)phenyl)pyridin-3-yl)-2-methoxyphenyl)propane-1-sulfonamide]
- IC50 [1]: > 10 µM

SMILES: CCCS(=O)(=O)Nc1cc(-c2cc(-c3ccc(N4CCNCC4)cc3)cnc2N)ccc1OC [Compound 18m, N-(5-(2-Amino-5-(4-(piperazin-1-yl)phenyl)pyridin-3-yl)-2-methoxyphenyl)propane-1-sulfonamide]
- IC50 [2]: 0.041 ± 0.019 µM
- selectivity for RIPK2 versus ALK2 [2]: 86 fold

SMILES: COc1cc(-c2cc(-c3ccc(N4CCNCC4)cc3)cnc2C)cc(OC)c1OC [Compound 9a, reference compound]
- IC50 [1]: > 10 µM

SMILES: CCCS(=O)(=O)Nc1cc(-c2cc(-c3ccc(N4CCNCC4)cc3)cnc2N)cc(F)c1OC [Compound 18t, N-(5-(2-Amino-5-(4-(piperazin-1-yl)phenyl)pyridin-3-yl)-3-fluoro-2-methoxyphenyl)propane-1-sulfonamide]
- interaction between GST-BIR2-cIAP1 and RIPK2 [3]: interfered
- XIAP-mediated RIPK2 ubiquitination [4]: blocked
- selectivity for RIPK2 versus ALK2 [2]: > 20 fold
- inhibition of L18-MDP-induced CXCL8 production [5]: efficient inhibition
- inhibition of L18-MDP-induced TNFα release [6]: efficient inhibition
- block of RIPK1 and RIPK3 dependent necroptosis [7]: did not block

SMILES: CCCS(=O)(=O)Nc1cc(-c2cc(-c3ccc(N4CCNCC4)cc3)cnc2N)cc(OC)c1OC [Compound 18p, N-(5-(2-Amino-5-(4-(piperazin-1-yl)phenyl)pyridin-3-yl)-2,3-dimethoxyphenyl)propane-1-sulfonamide]
- interaction between GST-BIR2-cIAP1 and RIPK2 [3]: interfered
- XIAP-mediated RIPK2 ubiquitination [4]: blocked
- inhibition of L18-MDP-induced CXCL8 production [5]: efficient inhibition
- inhibition of L18-MDP-induced TNFα release [6]: efficient inhibition

SMILES: CCCS(=O)(=O)Nc1cc(-c2cc(-c3ccc(S(C)(=O)=O)cc3)cnc2N)ccc1OC [Compound 18ad, N-(5-(2-Amino-5-(4-(methylsulfonyl)phenyl)pyridin-3-yl)-2-methoxyphenyl)propane-1-sulfonamide]
- IC50 [1]: > 10 µM
